Activity calls are given as the source filed them. The rule behind the calls is not given here.
Legend:
Rattus norvegicus [1] = experiment: Antihyperlipidemic activity in Triton-induced dyslipidemic Wistar rat model assessed as reduction in cholesterol level at 100 mg/kg, po; type: functional; set-up: scale not given: the % may be the effect or the level left
Method in brief: (§1)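 Male Wistar rats, 8−10 weeks, about 160 g, fed normal pellet diet. Triton X-100 given at 400 mg/kg ip; compound given orally in 1% gum acacia. Retro-orbital blood taken 18 h after Triton and serum separated at 1500g for 10 min. TG and cholesterol measured by kit. Mean % change versus dyslipidemic control, 5 animals.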

[2] = Volume of distribution in Sprague-Dawley rat at 10 mg/kg, iv by LC-MS/MS method; type: ADME, organism-based; set-up: dose 10 mg/kg, route intravenous; conditions: in vivo
Method in brief: (§2)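 Male Sprague−Dawley rats, 225 ± 25 g. Single tail-vein dose of 10 mg/kg in DMF/PG/water (5:4:1), 0.2 μ filtered. Blood drawn from 0.08 to 48 h. Plasma spun at 2000g for 10 min at 4 °C and kept at −60 °C. LC-MS/MS with linear range 0.78−400 ng/mL; noncompartmental parameters.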

Syrian golden hamster [3] = experiment: Antidyslipidemic activity in high fructose and high-fat diet fed dyslipidemic Syrian golden hamster model assessed as reduction in LDL-cholesterol level at 100 mg/kg/day for 7 days; type: functional, Mesocricetus auratus; set-up: scale not given: the % may be the effect or the level left
Method in brief: (§3)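 Syrian golden hamsters fed high-fructose high-fat diet; oral dosing in 1% gum acacia at 10, 30, 100 mg/kg (or 25 mg/kg) for 7 days, sham control given vehicle; plasma TG, cholesterol, LDL-C, HDL-C, glycerol and NEFA (kits), lipoprotein lipase activity and body weight; % change versus HFD control, six hamsters per group.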

Syrian golden hamster [4] = experiment: Antidyslipidemic activity in high fructose and high-fat diet fed dyslipidemic Syrian golden hamster model assessed as reduction in triglyceride level at 100 mg/kg/day for 7 days; type: functional, Mesocricetus auratus; set-up: scale not given: the % may be the effect or the level left; method in brief: as §3
Rattus norvegicus [5] = experiment: Antihyperlipidemic activity in Triton-induced dyslipidemic Wistar rat model assessed as reduction in triglyceride level at 100 mg/kg, po; type: functional; set-up: scale not given: the % may be the effect or the level left; method in brief: as §1
Mus musculus [6] = experiment: Antidyslipidemic activity in diabetic C57BL/KsJ db/db mouse model assessed as increase in plasma HDL-C/cholesterol ratio at 25 mg/kg, po qd for 10 days; type: functional
Method in brief: (§4)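 db/db mice (blood glucose 200−350, TG 170−250, cholesterol 170−250, HDL-C 32−40 mg/dL) dosed orally at 25 mg/kg daily for 10 days; retro-orbital blood taken on day 11 for plasma TG, cholesterol and HDL-C (and HDL-C/CHOL ratio); mean % change versus vehicle control, 5 mice per group; Student t test.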

Syrian golden hamster [7] = experiment: Antidyslipidemic activity in high fructose and high-fat diet fed dyslipidemic Syrian golden hamster model assessed as increase in HDL-cholesterol level at 25 mg/kg/day for 7 days; type: functional, Mesocricetus auratus
[8] = Elimination half life in Sprague-Dawley rat at 10 mg/kg, iv by LC-MS/MS method; type: ADME, organism-based; set-up: dose 10 mg/kg, route intravenous; conditions: in vivo, read-out: beta t1/2 (converted); method in brief: as §2
Syrian golden hamster [9] = experiment: Antidyslipidemic activity in high fructose and high-fat diet fed dyslipidemic Syrian golden hamster model assessed as reduction in LDL-cholesterol level at 25 mg/kg/day for 7 days; type: functional, Mesocricetus auratus; set-up: scale not given: the % may be the effect or the level left; method in brief: as §3
[10] = Cmax in Sprague-Dawley rat at 40 mg/kg, po by LC-MS/MS method; type: ADME, organism-based; set-up: dose 40 mg/kg, route oral; conditions: in vivo
Method in brief: (§5)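 Male Sprague−Dawley rats fasted 10−12 h, then given a single 40 mg/kg oral gavage as an aqueous 0.5% methyl cellulose suspension. Blood drawn from 0.25 to 120 h. Plasma spun at 2000g for 10 min at 4 °C and stored at −60 °C. LC-MS/MS, linear range 0.78−400 ng/mL.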

[11] = Elimination half life in Sprague-Dawley rat at 40 mg/kg, po by LC-MS/MS method; type: ADME, organism-based; set-up: dose 40 mg/kg, route oral; conditions: in vivo, read-out: beta t1/2 (converted); method in brief: as §5
[12] = Mean residence time in Sprague-Dawley rat at 40 mg/kg, po by LC-MS/MS method; type: ADME, organism-based; set-up: dose 40 mg/kg, route oral; conditions: in vivo; method in brief: as §5
[13] = Cmax in Sprague-Dawley rat at 10 mg/kg, iv by LC-MS/MS method; type: ADME, organism-based; set-up: dose 10 mg/kg, route intravenous; conditions: in vivo; method in brief: as §2
Mus musculus [14] = experiment: Antihyperglycemic activity in diabetic C57BL/KsJ db/db mouse model assessed as improvement in glucose tolerance in hyperglycemia at 25 mg/kg, po qd for 10 days; type: functional
Method in brief: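 Male/female C57BL/KsJ db/db mice, 12−18 weeks, 40−50 g, selected for glucose 200−350 mg/dL. Oral dosing daily for 10 days. OGTT on day 10 after an overnight fast: compound at −30 min, then 3 g/kg oral glucose at 0 min. Glucose read at 30, 60, 90 and 120 min. AUC taken versus vehicle, 5 mice per group.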

Rattus norvegicus [15] = experiment: AUC in Sprague-Dawley rat at 10 mg/kg, iv by LC-MS/MS method; conditions: in vivo
Syrian golden hamster [16] = experiment: Antidyslipidemic activity in high fructose and high-fat diet fed dyslipidemic Syrian golden hamster model assessed as reduction in body weight at 100 mg/kg/day for 7 days; type: functional, organism-based; conditions: Mesocricetus auratus; method in brief: as §3
[17] = Oral bioavailability in Sprague-Dawley rat at 40 mg/kg by LC-MS/MS method; type: ADME, organism-based; conditions: in vivo; method in brief: as §5
Syrian golden hamster [18] = experiment: Antidyslipidemic activity in high fructose and high-fat diet fed dyslipidemic Syrian golden hamster model assessed as reduction in cholesterol level at 25 mg/kg/day for 7 days; type: functional, Mesocricetus auratus; set-up: scale not given: the % may be the effect or the level left
Mus musculus [19] = experiment: Antidyslipidemic activity in diabetic C57BL/KsJ db/db mouse model assessed as reduction in plasma cholesterol level at 25 mg/kg, po qd for 10 days; type: functional; set-up: scale not given: the % may be the effect or the level left; method in brief: as §4
[20] = Mean residence time in Sprague-Dawley rat at 10 mg/kg, iv by LC-MS/MS method; type: ADME, organism-based; set-up: dose 10 mg/kg, route intravenous; conditions: in vivo; method in brief: as §2
Rattus norvegicus [21] = experiment: AUC in Sprague-Dawley rat at 40 mg/kg, po by LC-MS/MS method; conditions: in vivo
Mus musculus [22] = experiment: Antidyslipidemic activity in diabetic C57BL/KsJ db/db mouse model assessed as increase in plasma HDL-cholesterol level at 25 mg/kg, po qd for 10 days; type: functional; method in brief: as §4
Syrian golden hamster [23] = experiment: Antidyslipidemic activity in high fructose and high-fat diet fed dyslipidemic Syrian golden hamster model assessed as reduction in triglyceride level at 25 mg/kg/day for 7 days; type: functional, Mesocricetus auratus; set-up: scale not given: the % may be the effect or the level left
Method in brief: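 HFD-fed Syrian golden hamsters, six per group, fed a high-fructose diet. Oral dosing in 1% gum acacia for 7 days. Sham group received vehicle. Plasma TG was measured and body weight tracked. Results given as % change versus HFD control.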

Syrian golden hamster [24] = experiment: Antidyslipidemic activity in high fructose and high-fat diet fed dyslipidemic Syrian golden hamster model assessed as reduction in cholesterol level at 100 mg/kg/day for 7 days; type: functional, Mesocricetus auratus; set-up: scale not given: the % may be the effect or the level left
Mus musculus [25] = experiment: Reduction in body weight in diabetic C57BL/KsJ db/db mouse model in hyperglycemia at 25 mg/kg, po qd for 10 days relative to untreated control; type: functional
Method in brief: (§6)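 db/db mice (C57BL/KsJ, 12−18 weeks, 40−50 g, glucose 200−350 mg/dL), housed at 23 ± 2.0 °C on a 12 h light cycle. Oral dosing daily for 10 days. Blood glucose checked each morning through day 9. Body weight recorded daily from day 1 to day 10. Mean % change versus vehicle, 5 mice per group; Student t test.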

Syrian golden hamster [26] = experiment: Antidyslipidemic activity in high fructose and high-fat diet fed dyslipidemic Syrian golden hamster model assessed as increase in HDL-cholesterol level at 100 mg/kg/day for 7 days; type: functional, Mesocricetus auratus
[27] = Plasma clearance in Sprague-Dawley rat at 40 mg/kg, po by LC-MS/MS method; type: ADME, organism-based; set-up: dose 40 mg/kg, route oral; method in brief: as §5
Mus musculus [28] = experiment: Antihyperglycemic activity in diabetic C57BL/KsJ db/db mouse model assessed as reduction in hyperglycemia at 25 mg/kg, po qd for 10 days; type: functional; set-up: scale not given: the % may be the effect or the level left; method in brief: as §6
Mus musculus [29] = experiment: Antihyperglycemic activity in diabetic C57BL/KsJ db/db mouse model assessed as reduction in plasma insulin level in hyperglycemia at 25 mg/kg, po qd for 10 days; type: functional; set-up: scale not given: the % may be the effect or the level left
Method in brief: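 db/db mice dosed orally every day for 10 days. On day 11, retro-orbital blood was drawn and plasma insulin measured. Mean % change versus vehicle-treated control, 5 mice per group; Student t test.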

Rattus norvegicus [30] = experiment: Antihyperlipidemic activity in Triton-induced dyslipidemic Wistar rat model assessed as reduction in phospholipid level at 100 mg/kg, po; type: functional; set-up: scale not given: the % may be the effect or the level left; method in brief: as §1
[31] = Plasma clearance in Sprague-Dawley rat at 10 mg/kg, iv by LC-MS/MS method; type: ADME, organism-based; set-up: dose 10 mg/kg, route intravenous; method in brief: as §2
[32] = Tmax in Sprague-Dawley rat at 40 mg/kg, po by LC-MS/MS method; type: ADME, organism-based; set-up: dose 40 mg/kg, route oral; conditions: in vivo; method in brief: as §5
Syrian golden hamster [33] = experiment: Antidyslipidemic activity in high fructose and high-fat diet fed dyslipidemic Syrian golden hamster model assessed as reduction in body weight at 25 mg/kg/day for 7 days; type: functional, Mesocricetus auratus; set-up: scale not given: the % may be the effect or the level left; method in brief: as §3
Mus musculus [34] = experiment: Antidyslipidemic activity in diabetic C57BL/KsJ db/db mouse model assessed as reduction in plasma triglyceride level at 25 mg/kg, po qd for 10 days; type: functional; set-up: scale not given: the % may be the effect or the level left; method in brief: as §4
Rattus norvegicus [35] = experiment: Volume of distribution in Sprague-Dawley rat at 40 mg/kg, po by LC-MS/MS method; type: ADME, organism-based; set-up: dose 40 mg/kg, route oral; conditions: in vivo; method in brief: as §5

Vd [2]: 69.4 L/kg | half-life [8]: 16.3 h | Cmax [10]: 60.9 ng/mL | half-life [11]: 19.6 h | MRT [12]: 43.2 h | Cmax [13]: 998 ng/mL | AUC (Rattus norvegicus [15]): 2717.5 ng·h/mL | bioavailability [17]: 29.5% | MRT [20]: 22.8 h | AUC (Rattus norvegicus [21]): 3469.28 ng·h/mL | CL/F [27]: 57 mL/min/kg | clearance [31]: 60.8 mL/min/kg | Tmax [32]: 8 h | Vd (Rattus norvegicus [35]): 96.73 L/kg
Structure (SMILES): CC(C)(C)NCC(O)COc1ccc2c(=O)cc(-c3cc(OCc4ccccc4)cc(OCc4ccccc4)c3)oc2c1 (racemic)
Activity (Rattus norvegicus [1]): 21% | Activity (Syrian golden hamster [3]): 61.9% | Activity (Syrian golden hamster [4]): 61.5% | Activity (Rattus norvegicus [5]): 9% | Percent increase in HDL-C/cholesterol ratio vs vehicle (Mus musculus [6]): 55.7 | Activity (Syrian golden hamster [7]): 13.3% | Activity (Syrian golden hamster [9]): 23.3% | Activity (Mus musculus [14]): 25.9% | Activity (Syrian golden hamster [16]): Active | Activity (Syrian golden hamster [18]): 15.3% | Activity (Mus musculus [19]): 22.3% | Activity (Mus musculus [22]): 20.9% | Activity (Syrian golden hamster [23]): 22.2% | Activity (Syrian golden hamster [24]): 22.9% | Activity (Mus musculus [25]): inactive | Activity (Syrian golden hamster [26]): 20% | Activity (Mus musculus [28]): 38.3% | Activity (Mus musculus [29]): 30.6% | Activity (Rattus norvegicus [30]): 18% | Activity (Syrian golden hamster [33]): 8.89% | Activity (Mus musculus [34]): 20.1%
